Results on six compounds are retold here after ChEMBL document CHEMBL5344432, “Identification of a Dual Autophagy and REV-ERB Inhibitor with in Vivo Anticancer Efficacy” (J Med Chem, 2024).

Structures are written as SMILES. Values after ≈ are worked out from the molar mass of the structure shown. Active and inactive are the calls of the source. No cut-off for these calls is given here.

Series [1] in a line: Metabolic stability in rat liver microsomes assessed as half life preincubated for 15 mins followed by NADPH addition and measured after 1 to 2 hrs by LC-MS/MS analysis. It is filed as ADME, Microsome. The settings on record: time 75-135 min; for half-life: liver microsomes. Summed up: (§1)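 Microsomal stability assessed in mouse, human, rat or dog liver microsomes with NADPH cofactor. Half-life and percent parent remaining at 60 and 120 min reported. Mean of at least two independent experiments, each in two technical replicates.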
A general note: Liver microsomes are a subcellular fraction often used to study metabolism.

Series [2] can be described thus: Metabolic stability in rat liver microsomes assessed as parent compound remaining preincubated for 15 mins followed by NADPH addition and measured after 1 to 2 hrs by LC-MS/MS analysis. As to conditions: time 75-135 min. It is filed as ADME, Microsome. Summed up:
as §1

Series [3] can be described thus: Metabolic stability in mouse liver microsomes assessed as parent compound remaining preincubated for 15 mins followed by NADPH addition and measured after 1 hr by LC-MS/MS analysis. It is filed as ADME, Microsome. The settings on record: time 75 min, read-out: Stability. In outline:
as §1

Series [4] has as its system BT-474. Put plainly: Cytotoxicity against human BT-474 cells. It is filed as functional. Summed up: (§2)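 BT-474 breast cancer cells and nontumorigenic HMECs treated 48 h with concentrations up to 30 μM. CC50 derived from concentration–response viability plots. Values >30 μM assigned when viability fell by less than 50% of vehicle at 30 μM. Mean ± SEM, n ≥ 3.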
Series [5] in a line: Metabolic stability in human liver microsomes assessed as parent compound remaining preincubated for 15 mins followed by NADPH addition and measured after 1 hr by LC-MS/MS analysis. The settings on record: time 75 min, read-out: Stability. It is filed as ADME, Microsome. In outline:
as §1

The nature of series [6]: Metabolic stability in mouse liver microsomes assessed as half life preincubated for 15 mins followed by NADPH addition and measured after 1 to 2 hrs by LC-MS/MS analysis. It is filed as ADME, Microsome. The settings on record: time 75-135 min; for t1/2: microsomes. Summed up: as §1
The nature of series [7]: Metabolic stability in mouse liver microsomes assessed as half-life preincubated for 15 mins followed by UDPGA addition and measured after 2 hrs by LC-MS/MS analysis.
Series [8] in a line: Aqueous kinetic solubility of the compound in PBS at pH 7.4 at 250 uM incubated for 24 hrs by UPLC/MS analysis. It is filed as physicochemical. The settings on record: read-out: Kinetic_solubility. In outline:
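Kinetic solubility measured in phosphate-buffered saline, pH 7.4. Mean of at least two independent experiments, each run in two technical replicates.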

The nature of series [9]: Metabolic stability in human liver microsomes assessed as half life preincubated for 15 mins followed by NADPH addition and measured after 1 to 2 hrs by LC-MS/MS analysis. It is filed as ADME, Microsome. The settings on record: liver microsomes, time 75-135 min. Summed up: as §1
The nature of series [10]: Metabolic stability in human liver microsomes assessed as parent compound remaining preincubated for 15 mins followed by UDPGA addition and measured after 2 hrs by LC-MS/MS analysis. It is filed as ADME, Microsome. As to conditions: time 135 min, read-out: Stability. Summed up:
(§3)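 Mouse and human liver microsomes incubated with UDPGA cofactor. Half-life and percent parent remaining at 120 min reported. Mean of at least two independent experiments, each in two technical replicates.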

Series [11] can be described thus: Metabolic stability in mouse liver microsomes assessed as parent compound remaining preincubated for 15 mins followed by NADPH addition and measured after 2 hrs by LC-MS/MS analysis. It is filed as ADME, Microsome. The settings on record: time 135 min, read-out: Stability. In outline: as §1
Series [12] can be described thus: Metabolic stability in human liver microsomes assessed as parent compound remaining preincubated for 15 mins followed by NADPH addition and measured after 2 hrs by LC-MS/MS analysis. It is filed as ADME, Microsome. As to conditions: time 135 min, read-out: Stability. Summed up: as §1
A short description of series [13]: (§4) Cytotoxicity against HMECs. It is filed as toxicity, cell-based, HMEC. The settings on record: human, HMEC cells. In outline:
as §2

A short description of series [14]: Metabolic stability in mouse liver microsomes assessed as half life preincubated for 15 mins followed by UDPGA addition and measured after 2 hrs by LC-MS/MS analysis. It is filed as ADME, Microsome. As to conditions: time 135 min. Summed up:
as §3

A short description of series [15]: Metabolic stability in dog liver microsomes assessed as half life preincubated for 15 mins followed by NADPH addition and measured after 1 to 2 hrs by LC-MS/MS analysis. It is filed as ADME, Canis lupus familiaris, Microsome. As to conditions: time 75-135 min; for t1/2: microsomes. In outline:
as §1

For series [16], the system named is HMEC. The series is described as §4. The settings on record: human, hmec. It is filed as toxicity, cell-based. In outline:
as §2

The nature of series [17]: Metabolic stability in human liver microsomes assessed as percent compound remaining preincubated for 15 mins followed by UDPGA addition and measured after 2 hrs by LC-MS/MS analysis.
The subject of series [18] is A-375. Put plainly: Cytotoxicity against human A-375 cells. It is filed as functional. In outline: (§5)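 Human cancer lines (A375, MDA-MB-231, OMM-1, UPMM-2, CAPAN-2, HepG2, HT-29, HCT116) treated up to 30 μM. CC50 derived from concentration–response viability plots. Mean ± SEM, n ≥ 6. Two-tailed unpaired t test used between compounds.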
Series [19] in a line: Inhibition of REV-ERBbeta (unknown origin) transcription expressed in HEK293 cells incubated for 24 hrs by gaussia luciferase based assay. It is filed as cell-based. The settings on record: Homo sapiens, HEK293, 24 h. In outline:
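HEK-293 cells cotransfected with REV-ERBβ and a luciferase reporter driven by two repeats of a REV-ERB response element (RevRE) consensus, then treated across a concentration range. Luciferase activity is expressed as fold of DMSO vehicle, mean ± SEM, n = 6, and EC50 is taken from the concentration-response curve. A parallel reporter carrying a mutated RevRE served as a specificity control.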

For series [20], the system named is A375 (human). Put plainly: Inhibition of autophagy in human A375 cells expressing EGFP-LC3B assessed as accumulation of autophagosome after 24 hrs by Hoechst 33342 staining based fluorescent microscopy analysis. The settings on record: dose 1.25-5 µM.
For series [21], the system named is HCT-116. Put plainly: Cytotoxicity against human HCT-116 cells. It is filed as functional. Summed up:
as §5

The subject of series [22] is HT-29. Description: Cytotoxicity against human HT-29 cells. It is filed as functional. Summed up:
as §5

Series [23] in a line: Cytotoxicity against human OMM-1 cells. It is filed as functional. In outline:
as §5

Series [24] has as its system Capan-2. Description: Cytotoxicity against human Capan-2 cells. It is filed as functional. In outline: as §5
The subject of series [25] is HepG2. Description: Cytotoxicity against human HepG2 cells. It is filed as functional. Summed up: as §5
For series [26], the system named is A375 (human). Put plainly: Inhibition of autophagy in human A375 cells expressing EGFP-LC3B assessed as increase in LC3-II protein level at 2.5 uM after 24 hrs by immunoblotting analysis. (In western blotting, separated proteins are transferred to a membrane and probed.)
Series [27] in a line: Cytotoxicity against human UPMM-2 cells. It is filed as functional. In outline:
as §5

Series [28] concerns MDA-MB-231. Description: Cytotoxicity against human MDA-MB-231 cells. It is filed as functional. In outline:
as §5

Series [29] can be described thus: Metabolic stability in dog liver microsomes assessed as parent compound remaining preincubated for 15 mins followed by NADPH addition and measured after 1 to 2 hrs by LC-MS/MS analysis. It is filed as ADME, Canis lupus familiaris, Microsome. The settings on record: time 75-135 min. In outline:
as §1

The term half-life denotes the time in which the quantity being followed falls by half. A word on the CC50: it is the concentration giving 50% cytotoxicity. Higher therefore signals lower toxicity to the cells. As for `CN1CC2(CC(Cc3cccc(CNC4(c5ccc(F)cc5)CCCC4)c3)C2)C1`, the half-life in series [1] is greater than 1 h; in series [9], greater than 2 h; in series [14], greater than 2 h. Also, the Stability in series [2] turned out to be 64%. In addition, the remaining at 1 h in [3] amounted to 70%; in [5] it was 82%. Besides, the figures for the CC50 in series [4] and in series [13] were 4.83 µM and greater than 30 µM, respectively. The t1/2 in series [6] amounted to 1.92 h; in [15] it was 0.883 h. For the same compound, the t1/2 at 2 h in series [7] was greater than 2 h. Also, in series [8], the solubility kinetic at 24 h, 250 µM was 232 µM (≈ 91.1 µg/mL). For the same compound, the remaining at 2 h in [10] is 95%; in [11] it was 49%; in [12], 66%.
With `CN1CC2(CC(Cc3cccc(CNC4(c5ccc(F)c(F)c5)CCCC4)c3)C2)C1`, the values for the remaining at 1 h in series [3] and in series [5] were 56% and 84%, respectively. Besides, the CC50 in [4] was found to be 2.99 µM; in [16] it was 14.8 µM. In series [6], the t1/2 was 1.25 h. In addition, the solubility kinetic at 24 h, 250 µM in [8] amounted to 226 µM (≈ 92.8 µg/mL). Also, in series [9], the half-life was greater than 2 h. In addition, the remaining at 2 h in [11] was determined as 32%; in [12] it was 65%.
Consider `CN1CCC(Cc2cc(CNC3(c4ccc(F)cc4)CCCC3)c(F)cc2F)CC1`, for which the remaining at 1 h in series [3] stood at 58%; in series [5], 76%. Moreover, the CC50 in series [4] was 3.11 µM; in [16], 20.4 µM. Besides, the t1/2 in series [6] is 1.33 h. In series [7], the t1/2 at 2 h was greater than 2 h. Moreover, the solubility kinetic at 24 h, 250 µM in series [8] turned out to be 228 µM (≈ 95 µg/mL). Moreover, the percent compound remaining at 2 h in series [17] stood at 95%. Moreover, the half-life in series [9] and in series [14] was greater than 2 h throughout. Moreover, the remaining at 2 h in series [10] was found to be 95%; in series [11], 34%; in series [12], 52%.
In general, EC50 refers to the concentration that produces a half-maximal response. A lower EC50 goes with an effect from little substance. Turning to `CN1CCC(Cc2cccc(CNC3(c4ccc(F)cc4)CCCC3)c2)CC1`, the t1/2 was determined as 0.733 h in series [1] (microsomes) and 0.933 h in [15]. For the same compound, the remaining at 1 h came to 66% in series [3] and 79% in series [5]. Further, the CC50 was 5.93 µM in series [4]; 5.67 µM in series [18]; 13.5 µM in [21]; 18.9 µM in [22]; 2.28 µM in series [23]; greater than 30 µM in series [13]. Moreover, the CC50 in series [24] was greater than 30 µM; in series [25], 2.8 µM; in series [27], 1.91 µM; in [28] it was 7.42 µM. Further, in [7], the t1/2 at 2 h is greater than 2 h. The solubility kinetic at 24 h, 250 µM in [8] was 235 µM (≈ 89.4 µg/mL). The same compound registered an EC50 in [19] of 3.78 µM. Besides, the inhibition entry in [20] was “Dose-Dependent Effect”. In addition, the half-life in series [9] and in series [14] was greater than 2 h throughout. Also, the remaining at 2 h is greater than 95% in [10], 39% in series [11] and 50% in series [12]. The inhibition result in series [26] was “Active”.
As to `CN1CCC(Cc2cc(CNC3(c4ccc(F)cc4)CCCC3)ccc2Cl)CC1`, the remaining at 1 h in [3] is 51%. In addition, the CC50 in series [4] came to 2.34 µM; in [16], 15.4 µM. Also, the t1/2 in [6] turned out to be 0.933 h. In series [8], the solubility kinetic at 24 h, 250 µM came to 216 µM (≈ 89.6 µg/mL). For the same compound, in [11], the remaining at 2 h came to 29%.
Consider `Fc1ccc(C2(NCc3cc(CC4CCNCC4)ccc3F)CCCC2)cc1`, for which the Stability is given as 83% in [29] and 75% in series [2]. Besides, the half-life in series [1] is greater than 1 h; in series [6] (liver microsomes) it was greater than 2 h; in [9] it was greater than 2 h; in series [14] it was greater than 2 h; in series [15] (liver microsomes), greater than 1 h. Further, the values for the remaining at 1 h in [3] and in series [5] were 82% and 75%, respectively. The CC50 is 2.29 µM in series [4] and 17.2 µM in series [16]. Moreover, the t1/2 at 2 h in [7] is greater than 2 h. For the same compound, the solubility kinetic at 24 h, 250 µM in [8] turned out to be 245 µM (≈ 94.2 µg/mL). Also, the remaining at 2 h in series [10] amounted to 95%; in [11], 74%; in series [12], 54%.
